# Results: ChEMBL document CHEMBL1145499, “Asiatic acid and corosolic acid enhance the susceptibility of Pseudomonas aeruginosa biofilms to tobramycin” (2007)
# Experiments:
# Type in all cases: functional
# [1] = test system: Pseudomonas aeruginosa; assay: Antibacterial activity against Pseudomonas aeruginosa PAO1 assessed as log reduction of bacterial count by rotating disk reactor method
# In short: (§1)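 Rotating disk reactor (~200 rpm, 180 ml, 60-min residence, ca. 26°C) with polystyrene coupons and P. aeruginosa PAO1 inoculated per ASTM E-2196-02. Biofilms were grown 24 h in batch, then 24 h under flow. Compound was added to ~100 µg/ml final (ethanol or DMSO vehicle) for 24 h in batch. Coupons then received 100 µg/ml tobramycin or PBS for 2 h at room temperature. LR = negative-control mean log10 CFU/cm2 minus treated mean, three coupons per set.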
# [2] = test system: Pseudomonas aeruginosa; assay: Antibacterial activity against Pseudomonas aeruginosa PAO1
# [3] = test system: Pseudomonas aeruginosa; assay: Antibacterial activity against Pseudomonas aeruginosa PAO1 assessed as log reduction of bacterial count at 50 ug/ml by rotating disk reactor method
# [4] = test system: Pseudomonas aeruginosa; assay: Antibacterial activity against Pseudomonas aeruginosa PAO1 assessed as log reduction of bacterial count at 10 ug/ml by rotating disk reactor method
# [5] = test system: Pseudomonas aeruginosa; assay: Antibacterial activity against Pseudomonas aeruginosa PAO1 assessed as log reduction of bacterial count at 100 ug/ml by rotating disk reactor method; in short: as §1
# [6] = test system: Pseudomonas aeruginosa; assay: Antibacterial activity against Pseudomonas aeruginosa PAO1 assessed as log reduction of bacterial count at 100 ug/ml by CDC biofilm reactor method
# In short: (§2)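 CDC-type biofilm reactor with PAO1 on polystyrene coupons, grown 24 h batch then 24 h continuous flow. Medium was fed at 13 ml/min, giving ~27 min residence. Coupon treatments, inoculum, medium and analysis matched the rotating disk runs: sonication, plate counts, log10 CFU/cm2, and log reduction against untreated control.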
# [7] = test system: Pseudomonas aeruginosa; assay: Antibacterial activity against Pseudomonas aeruginosa PAO1 assessed as log reduction of bacterial count at 50 ug/ml by CDC biofilm reactor method; in short: as §2
SMILES,Activity [1],MIC [2],Activity [3],Activity [4],Activity [5],Activity [6],Activity [7]
O=C(O)c1cn(C2CC2)c2cc(N3CCNCC3)c(F)cc2c1=O [CIPROFLOXACIN],-0.29,≥ 1 µg/mL,–,–,–,–,–
NC[C@H]1O[C@H](O[C@H]2[C@H](O)[C@@H](O[C@H]3O[C@H](CO)[C@@H](O)[C@H](N)[C@H]3O)[C@H](N)C[C@@H]2N)[C@H](N)C[C@@H]1O [TOBRAMYCIN],0.4,–,0.78,1.51,1.36,–,–
C[C@H]1[C@H](C)CC[C@]2(C(=O)O)CC[C@]3(C)C(=CC[C@@H]4[C@@]5(C)C[C@@H](O)[C@H](O)C(C)(C)[C@@H]5CC[C@]43C)[C@H]12 [COROSOLIC ACID],–,> 128 µg/mL,-0.04,–,0.02,0.7,–
C[C@H]1[C@H](C)CC[C@]2(C(=O)O)CC[C@]3(C)C(=CC[C@@H]4[C@@]5(C)C[C@@H](O)[C@H](O)[C@@](C)(CO)[C@@H]5CC[C@]43C)[C@H]12 [ASIATIC ACID],–,≥ 128 µg/mL,0.12,0.14,0.19,–,0.8
